FLuc inhib CS = firefly luciferase enzyme inhibitors, primary screen, artefact control for luciferase-based inhibitor screens, biochemical, luminescence, ATPLite; Luciferin 4-monooxygenase (Photinus pyralis), P08659; inhibition, % at 10 µM; 10 min; AID 1006, 2008; 200,000 compounds, 1.5% hits;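 active = inhibition above about 50% when tested at 10 µM, limit read from the data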
Target sequence (P08659 whole entry, looked up): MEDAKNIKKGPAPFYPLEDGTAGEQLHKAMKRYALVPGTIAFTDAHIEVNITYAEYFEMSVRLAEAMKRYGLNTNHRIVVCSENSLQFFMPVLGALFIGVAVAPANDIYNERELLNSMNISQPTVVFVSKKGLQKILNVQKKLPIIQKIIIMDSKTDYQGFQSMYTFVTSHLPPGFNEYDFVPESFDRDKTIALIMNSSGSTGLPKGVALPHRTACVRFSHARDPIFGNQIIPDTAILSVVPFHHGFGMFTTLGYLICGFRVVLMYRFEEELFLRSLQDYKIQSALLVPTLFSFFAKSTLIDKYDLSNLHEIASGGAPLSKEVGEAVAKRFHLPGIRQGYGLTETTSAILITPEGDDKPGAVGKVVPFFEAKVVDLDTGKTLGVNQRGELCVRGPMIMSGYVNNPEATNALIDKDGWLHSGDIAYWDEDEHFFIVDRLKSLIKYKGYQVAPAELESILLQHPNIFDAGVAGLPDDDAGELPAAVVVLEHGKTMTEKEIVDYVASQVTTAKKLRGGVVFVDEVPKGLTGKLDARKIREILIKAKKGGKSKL
Diaph act CS = compounds boosting diaphorase resazurin reduction – biochemical, uHTS, resorufin fluorescence, counter-screen for diaphorase-coupled primary assays, primary screen; Diaphorase/resazurin coupled assay, 16 min; active compounds read high; 1 = vehicle wells, 0 = NADH-free wells; activation factor at 20 µM; 190,000 compounds, 0.005% hits; AID 1229, 2008;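 active = diaphorase activity raised at least twofold by the compound at 20 µM; inactive = activation factor below 2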
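Assay system: Purified diaphorase enzyme from Clostridium kluyveri | Amount: Enzyme 0.07 U/mL final | Dosing: Compound 20 µM once, DMSO 1% | Timing: 16 min reaction at room temperature | Detection: Fluorescence, excitation 544 nm and emission 590 nm | Evaluation: Higher resorufin formation from activation or reduction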
PMI act = activators of human PMI, primary screen, biochemical, fluorescence intensity, near-Km mannose 6-phosphate; Mannose-6-phosphate isomerase (Homo sapiens), P34949; purified human PMI, coupled resazurin fluorescence, 20 min; active compounds read high; 1 = vehicle control, 0 substrate-free wells; activation factor at 20 µM; 190,000 compounds, 0.005% hits;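 active = activation factor of 2 or more at 20 µM, relative to plate controls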
PMI act satM6P = human PMI activators, high substrate, primary screen, biochemical, fluorescence intensity, near-saturating mannose 6-phosphate; Mannose-6-phosphate isomerase (Homo sapiens), P34949; coupled PMI enzyme assay, resazurin fluorescence, 20 min; active compounds read high; 1 = untreated enzyme, 0 = substrate-free blank; activation factor at 20 µM; 190,000 compounds, 0.34% hits;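 active = activation factor of 2 or more at 20 µM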
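Material: human phosphomannose isomerase with PGI, G6PDH, diaphorase coupling enzymes. Quantity: 15 ng/mL PMI. Medium: HEPES pH 7.4 buffer with MgCl2 and Tween-20. Reagent: Near-saturating mannose-6-phosphate, 1.0 mM. Compound: 20 µM single dose. Times: enzyme reaction with compound 20 min at room temperature. Detection: resorufin fluorescence at Ex 544/Em 590 nm.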
FLuc stim CS = FLuc activators, initial screening, artefact control for FLuc-dependent activation tests, biochemical, ATPlite luminescence; Luciferin 4-monooxygenase (Photinus pyralis), P08659; 200,000 tested, under 10 active; ATPlite luciferase biochemical, 10 min; 0 = ATP-free wells, 1 = DMSO control; AID 1027, 2008; activation factor at 10 µM;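 active = luciferase activation factor, scaled between plate controls, of at least 2 with compound at 10 µM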
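Material: Luciferase/luciferin reagent mix | Doses: Test compounds dosed from 2 mM stocks in 100% DMSO | Timing: 10 min incubation after luciferase reagent addition, room temperature | Measured by: Luminescence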
Diaph inh CS = diaphorase inhibitors and chemical oxidizers, primary screen, counter-screen for diaphorase-coupled primary assays, biochemical, uHTS, resorufin fluorescence | diaphorase resazurin-to-resorufin fluorescence, NADH, 16 min; bacterial (C. kluyveri) enzyme, not human | inhibition, % at 20 µM | 190,000 compounds, 0.69% hits;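 active = primary screen inhibition at 20 µM above a set limit, cut at about 50% in these data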;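 also: plate controls were DMSO with full reaction for no effect and wells lacking NADH for full effect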
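System: Diaphorase enzyme from Clostridium kluyveri | Amount: Enzyme working solution with 0.14 U/mL diaphorase | Benchmarks: No-NADH positive control and DMSO neutral control | Signal: Fluorescence of resorufin formed from resazurin, Ex 544/Em 590 nm | Schedule: 16-min room-temperature incubation before reading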
An asterisk follows results filed as active. A selection: hits, their analogues and other compounds. The true share with any hit is near 2.5%.

What do the screens show for `CCCCC(=O)Nc1sc2c(c1C#N)CC(C)(C)OC2`?
FLuc inhib CS: -4; Diaph act CS: 1; PMI act: 1; PMI act satM6P: 1; FLuc stim CS: 1; Diaph inh CS: 5

How did FC(F)(F)c1ccc(-c2noc(CN3CCCN(C4CCCCC4)CC3)n2)cc1 do in these assays?
FLuc inhib CS: -13; Diaph act CS: 1; PMI act: 1; PMI act satM6P: 1; FLuc stim CS: 1.1; Diaph inh CS: -3

What do the screens show for `O=C(/C=C/Nc1ccccc1C(=O)O)c1cccs1`?
FLuc inhib CS: 65*; Diaph act CS: 0.9; PMI act: 1; PMI act satM6P: 1.1; FLuc stim CS: 0.4; Diaph inh CS: 6

How did Cc1ccc(N2NC3(CCN(C(N)=O)CC3)NC2=O)cc1 do in these assays?
FLuc inhib CS: -1; Diaph act CS: 0.9; PMI act: 1.6; PMI act satM6P: 2.3*; FLuc stim CS: 1; Diaph inh CS: 13

How did Cc1ccc2nc(-c3cc(N)cc(N)c3)oc2c1 do in these assays?
FLuc inhib CS: 94*; Diaph act CS: 0.9; PMI act: 0.8; PMI act satM6P: 0.7; FLuc stim CS: 0.1; Diaph inh CS: 5

Results for Cc1cc(C(=O)Cn2nc(C(=O)O)c3ccccc3c2=O)c(C)n1C1CC1 ?
FLuc inhib CS: 11; Diaph act CS: 1; PMI act: 1; PMI act satM6P: 1; FLuc stim CS: 0.9; Diaph inh CS: -1

Results for CCCNC(=O)Cn1c(=O)oc2ccccc21 ?
FLuc inhib CS: -3; Diaph act CS: 1; PMI act: 1.2; PMI act satM6P: 1; FLuc stim CS: 1; Diaph inh CS: -5

Results for Nc1c2c(nc3sc4c(c13)CCCCC4)CCCCC2 ?
FLuc inhib CS: 62*; Diaph act CS: 0.9; PMI act: 1; PMI act satM6P: 1; FLuc stim CS: 0.4; Diaph inh CS: 7

How did O=C1C2=C(c3ccccc31)[N+](=O)[C@@H]1CCCC[C@@H]1N2[O-] do in these assays?
FLuc inhib CS: -8; Diaph act CS: 0.2; PMI act: 1.1; PMI act satM6P: 0.6; FLuc stim CS: 1.1; Diaph inh CS: 76*

How did COc1cccc2c(SCC(=O)N/N=C/c3ccc(O)c(O)c3)cc(C)nc12 do in these assays?
FLuc inhib CS: -2; Diaph act CS: 0.5; PMI act: 0.6; PMI act satM6P: 1; FLuc stim CS: 1; Diaph inh CS: 54*

What do the screens show for `O=[N+]([O-])c1cc(/C=N/n2c(-c3cccnc3)n[nH]c2=S)ccc1Cl`?
FLuc inhib CS: 3; Diaph act CS: 0.5; PMI act: 0.9; PMI act satM6P: 0.9; FLuc stim CS: 1; Diaph inh CS: 51*

How did CCn1c(-c2cc(-c3ccc(OC(C)C)cc3)nc3ccccc23)n[nH]c1=S do in these assays?
FLuc inhib CS: 72*; Diaph act CS: 0.8; PMI act: 0.9; PMI act satM6P: 1; FLuc stim CS: 0.3; Diaph inh CS: 20

Results for Cc1cccn2c(CNCC3(c4ccccc4)CCCC3)c(C(=O)N3CCOCC3)nc12 ?
FLuc inhib CS: -5; Diaph act CS: 1; PMI act: 1; PMI act satM6P: 1.1; FLuc stim CS: 1; Diaph inh CS: 4

Results for Cn1ncc(Cl)c1C(=O)Nc1nc2ccc(Cl)cc2s1 ?
FLuc inhib CS: 60*; Diaph act CS: 0.9; PMI act: 0.9; PMI act satM6P: 1.1; FLuc stim CS: 0.4; Diaph inh CS: 12

How did COC(=O)Cn1c(=NC(=O)c2ccc([N+](=O)[O-])s2)sc2cc(Br)ccc21 do in these assays?
FLuc inhib CS: -8; Diaph act CS: 1; PMI act: 1; PMI act satM6P: 1; FLuc stim CS: 1.1; Diaph inh CS: 4

What do the screens show for `COC(=O)[C@@]1(Cc2ccc(F)cc2)[C@H]2c3cc(C(=O)N(C)C)n(Cc4c(CO)[nH]cc(C)c4=O)c3C[C@H]2CN1C(=O)c1ccccc1`?
FLuc inhib CS: 0; Diaph act CS: 0.8; PMI act: 1; PMI act satM6P: 0.9; FLuc stim CS: 1; Diaph inh CS: 19

Results for Cc1cc(NC(=O)CCc2ccccc2)c([N+](=O)[O-])cc1C ?
FLuc inhib CS: -5; Diaph act CS: 0.8; PMI act: 0.9; PMI act satM6P: 0.9; FLuc stim CS: 1.1; Diaph inh CS: 18

Results for O=C(Nc1nc2ccc(S(=O)(=O)N3CCCC3)cc2s1)c1cccs1 ?
FLuc inhib CS: -3; Diaph act CS: 0.9; PMI act: 0.9; PMI act satM6P: 1; FLuc stim CS: 1; Diaph inh CS: 14

What do the screens show for `C/C(=N\N(C)C)C1=C(O)c2ccccc2C1=O`?
FLuc inhib CS: 9; Diaph act CS: 0.9; PMI act: 1; PMI act satM6P: 0.9; FLuc stim CS: 0.9; Diaph inh CS: 10

How did c1ccc(-c2ncc3c(ccc4ccccc43)n2)cc1 do in these assays?
FLuc inhib CS: 89*; Diaph act CS: 0.9; PMI act: 0.9; PMI act satM6P: 1; FLuc stim CS: 0.1; Diaph inh CS: 8

Results for N#C/C(=N\Nc1ccc(F)cc1)C(=N)N1CCCCCC1 ?
FLuc inhib CS: 59*; Diaph act CS: 0.9; PMI act: 0.9; PMI act satM6P: 0.9; FLuc stim CS: 0.4; Diaph inh CS: 10

What do the screens show for `N#Cc1cnn(-c2nc3sc4c(c3c(=O)[nH]2)CCCC4)c1N`?
FLuc inhib CS: 60*; Diaph act CS: 0.9; PMI act: 1; PMI act satM6P: 1.1; FLuc stim CS: 0.4; Diaph inh CS: 7

How did Cc1cc(C=C2C(=O)c3ccccc3C2=O)c(C)n1-c1cccc(C(=O)O)c1 do in these assays?
FLuc inhib CS: 37; Diaph act CS: 0.8; PMI act: 1.1; PMI act satM6P: 1.1; FLuc stim CS: 0.6; Diaph inh CS: 17

How did CSc1nc(N(CCO)CCO)c2sc3nc(-c4ccco4)c4c(c3c2n1)CCC4 do in these assays?
FLuc inhib CS: 6; Diaph act CS: 0.5; PMI act: 1.2; PMI act satM6P: 1.4; FLuc stim CS: 0.9; Diaph inh CS: 54*
